Measurements as given in ChEMBL document CHEMBL4819008, “Design, synthesis, and evaluation of "dual-site"-binding diarylpyrimidines targeting both NNIBP and the NNRTI adjacent site of the HIV-1 reverse transcriptase” (Eur J Med Chem, 2021).

Tests used:
[1] = test system: Human immunodeficiency virus 1; test: Antiviral activity against wild type HIV1 NL4-3 infected in human TZM-bl cells assessed as reduction in viral infection measured after 1 day by luciferase reporter gene assay based luminiscence assay; type: functional, organism-based; settings: Human immunodeficiency virus 1, NL4-3, TZM-bl, 24 h
Outline: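 TZM-bl cells got a single-round infection with 800 TCID50 of NL4-3 at various compound concentrations, top concentration 100 ng/mL. Luminescence was read 1 day post-infection. EC50 is the concentration giving a 50% decrease in luciferase RLU versus control wells, determined in at least triplicate.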

[2] = Cytotoxicity against human TZM-bl cells assessed as reduction in cell viability measured after 1 day by CytoTox-Glo assay; type: cell-based
Outline: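 TZM-bl cells were cultured 1 day with various compound concentrations, in parallel with the antiviral assay, top concentration 100 ng/mL. Viable cells were measured by CytoTox-Glo. CC50 is the concentration causing a 50% reduction in cell viability.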

[3] = Selectivity index, ratio of CC50 for human TZM-bl cells to EC50 for wild type HIV1 NL4-3 infected in human TZM-bl cells; type: toxicity, cell-based; settings: read-out: Ratio CC50/EC50
Outline: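 Selectivity index is CC50/EC50, with both values from the TZM-bl assays: NL4-3 single-round luciferase infection and CytoTox-Glo viability, each over 1 day.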

[4] = test system: Human immunodeficiency virus 1; test: Antiviral activity against wild type HIV-1 3B infected in human MT4 cells assessed as inhibition of virus-induced cytopathic effect measured after 5 days by MTT assay; type: functional, organism-based; settings: Human immunodeficiency virus 1, 3B, MT4, 120 h
Outline: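 MT-4 cells at 6 × 10^5 cells/mL were infected with virus stock at 100–300 CCID50 in the presence of serial 5-fold compound dilutions, in triplicate wells. Viability was read by MTT reduction 5 days after infection, with absorbance at 540 and 690 nm and the median OD of three wells used. EC50 is the concentration giving 50% protection from viral cytopathicity.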

[5] = Cytotoxicity against human MT4 cells assessed as reduction in cell viability measured after 5 days by MTT assay; type: cell-based; settings: time 5 day
Outline: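 Mock-infected MT-4 cells (6 × 10^5 cells/mL) were run in parallel with the infected wells, under serial 5-fold compound dilutions in triplicate. MTT viability was read after 5 days and the median OD of three wells used. CC50 is the concentration that reduced OD540 of the mock-infected cells by 50%.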

[6] = Selectivity index, ratio of CC50 for human MT4 cells to EC50 for wild type HIV-1 3B infected in human MT4 cells; type: toxicity, cell-based; settings: read-out: Ratio CC50/EC50
[7] = test system: Human immunodeficiency virus 1; test: Antiviral activity against HIV-1 harboring reverse transcriptase L100I mutant infected in human MT4 cells assessed as inhibition of virus induced cytopathic effect measured after 5 days by MTT assay; type: functional, organism-based; settings: Human immunodeficiency virus 1, MT4, 120 h
Outline: (§1)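 MT-4 cells, exponentially growing, resuspended at 6 × 10^5 cells/mL and infected with the mutant HIV-1 stock at 100–300 CCID50. Compounds were added as 5-fold serial dilutions, in triplicate wells, alongside mock-infected wells. After 5 days, viability was read by MTT reduction at 540 and 690 nm using the median OD of three wells. EC50 is the concentration giving 50% protection from viral cytopathogenicity.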

[8] = test system: Human immunodeficiency virus 1; test: Antiviral activity against HIV-1 harboring reverse transcriptase K103N mutant infected in human MT4 cells assessed as inhibition of virus induced cytopathic effect measured after 5 days by MTT assay; type: functional, organism-based; settings: Human immunodeficiency virus 1, MT4, 120 h; outline: as §1
[9] = test system: Human immunodeficiency virus 1; test: Antiviral activity against HIV-1 harboring reverse transcriptase Y181C mutant infected in human MT4 cells assessed as inhibition of virus induced cytopathic effect measured after 5 days by MTT assay; type: functional, organism-based; settings: Human immunodeficiency virus 1, MT4, 120 h; outline: as §1
[10] = test system: Human immunodeficiency virus 1; test: Antiviral activity against HIV-1 harboring reverse transcriptase Y188L mutant infected in human MT4 cells assessed as inhibition of virus induced cytopathic effect measured after 5 days by MTT assay; type: functional, organism-based; settings: Human immunodeficiency virus 1, MT4, 120 h; outline: as §1
[11] = test system: Human immunodeficiency virus 1; test: Antiviral activity against HIV-1 harboring reverse transcriptase E138K mutant infected in human MT4 cells assessed as inhibition of virus induced cytopathic effect measured after 5 days by MTT assay; type: functional, organism-based; settings: Human immunodeficiency virus 1, MT4, 120 h; outline: as §1
[12] = test system: Human immunodeficiency virus 1; test: Antiviral activity against HIV-1 harboring reverse transcriptase F227L/V106A mutant infected in human MT4 cells assessed as inhibition of virus induced cytopathic effect measured after 5 days by MTT assay; type: functional, organism-based; settings: Human immunodeficiency virus 1, MT4, 120 h; outline: as §1
[13] = test system: Human immunodeficiency virus 1; test: Antiviral activity against HIV-1 harboring reverse transcriptase RES056 mutant infected in human MT4 cells assessed as inhibition of virus induced cytopathic effect measured after 5 days by MTT assay; type: functional, organism-based; settings: Human immunodeficiency virus 1, MT4, 120 h; outline: as §1
[14] = Antiviral activity against HIV-2 ROD infected in human MT4 cells assessed as protection against virus-induced cytopathic effect measured after 5 days by MTT assay; settings: Human immunodeficiency virus 2, ISOLATE ROD, MT4, 120 h
[15] = target: Human immunodeficiency virus type 1 reverse transcriptase (Human immunodeficiency virus 1, UniProt Q72547); test: Inhibition of HIV-1 reverse transcriptase assessed as reduction in biotin-dUTP incorporation into cDNA incubated for 1 hr with DIG-dUTP, biotin-dUTP and dTTP followed by transferring onto streptavidin-coated plate and measured after 1 hr by ELISA
Outline: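 Recombinant WT HIV-1 RT was tested with a Roche colorimetric kit. Enzyme, reconstituted template, DIG-dUTP, biotin-dUTP and dTTP were incubated 1 h at 37 °C in incubation buffer with or without inhibitor. The mix was then held 1 h at 37 °C on a streptavidin-coated plate, then anti-DIG-POD 1 h at 37 °C, then ABTS at 25 °C, and read at OD405.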

Cc1cc(C#N)cc(C)c1Oc1nc(Nc2ccc(C#N)cc2)ncc1/C=C/C(=O)NCCN1CCN(S(C)(=O)=O)CC1
EC50 [1]: 4.16 nM | CC50 at 24 h [2]: > 166 nM | selectivity ratio [3]: > 40 | EC50 [4]: 6.1 nM | CC50 at 120 h [5]: 5900 nM | selectivity ratio [6]: 955 | EC50 [7]: 78.6 nM | EC50 [8]: 8.7 nM | EC50 [9]: 48.6 nM | EC50 [10]: 101 nM | EC50 [11]: 20.9 nM | EC50 [12]: 251 nM | EC50 [13]: 808 nM | EC50 [14]: > 5860 nM

Cc1cc(C#N)cc(C)c1Oc1nc(Nc2ccc(C#N)cc2)ncc1/C=C/C(=O)NCC1CCN(S(C)(=O)=O)CC1
EC50 [1]: 12.8 nM | CC50 at 24 h [2]: > 171 nM | selectivity ratio [3]: > 13

CCOC(=O)/C=C/c1cnc(Nc2ccc(C#N)cc2)nc1Oc1c(C)cc(C#N)cc1C
EC50 [1]: 18.7 nM | CC50 at 24 h [2]: > 227 nM | selectivity ratio [3]: > 12

Cc1cn([C@H]2C[C@H](N=[N+]=[N-])[C@@H](CO)O2)c(=O)[nH]c1=O [ZIDOVUDINE]
EC50 [1]: 7.5 nM | CC50 at 24 h [2]: > 6300 nM | selectivity ratio [3]: > 1000 | EC50 [4]: 18.3 nM | CC50 at 120 h [5]: > 7500 nM | selectivity ratio [6]: > 410 | EC50 [7]: 7 nM | EC50 [8]: 12.6 nM | EC50 [9]: 8.7 nM | EC50 [10]: 9.9 nM | EC50 [11]: 14.5 nM | EC50 [12]: 4.7 nM | EC50 [13]: 20.1 nM

Cc1cc(C#N)cc(C)c1Oc1nc(Nc2ccc(C#N)cc2)ncc1/C=C/C(=O)NCCN1CCOCC1
EC50 [1]: 3.44 nM | CC50 at 24 h [2]: > 190 nM | selectivity ratio [3]: > 56 | EC50 [4]: 8.5 nM | CC50 at 120 h [5]: 22400 nM | selectivity ratio [6]: 2630 | EC50 [7]: 263 nM | EC50 [8]: 18.5 nM | EC50 [9]: 108 nM | EC50 [10]: 123 nM | EC50 [11]: 21.8 nM | EC50 [12]: 462 nM | EC50 [13]: 1750 nM | EC50 [14]: > 22400 nM

Cc1cc(C#N)cc(C)c1Oc1nc(Nc2ccc(C#N)cc2)ncc1/C=C/C(=O)NCCCN1CCOCC1
EC50 [1]: 3.53 nM | CC50 at 24 h [2]: > 186 nM | selectivity ratio [3]: > 53 | EC50 [4]: 10.5 nM | CC50 at 120 h [5]: 23000 nM | selectivity ratio [6]: 2200 | EC50 [7]: 254 nM | EC50 [8]: 22 nM | EC50 [9]: 124 nM | EC50 [10]: 212 nM | EC50 [11]: 22.6 nM | EC50 [12]: 443 nM | EC50 [13]: 1210 nM | EC50 [14]: > 23000 nM

Cc1cc(C#N)cc(C)c1Oc1nc(Nc2ccc(C#N)cc2)ncc1/C=C/C(=O)NCC1CCN(S(C)(=O)=O)C1 (stereo not given)
EC50 [1]: 13.6 nM | CC50 at 24 h [2]: > 175 nM | selectivity ratio [3]: > 13

Cc1cc(C#N)cc(C)c1Oc1nc(Nc2ccc(C#N)cc2)ncc1/C=C/C(=O)NCCOCCO
EC50 [1]: 4.81 nM | CC50 at 24 h [2]: > 200 nM | selectivity ratio [3]: > 42 | EC50 [4]: 27.1 nM | CC50 at 120 h [5]: 61800 nM | selectivity ratio [6]: 2280 | EC50 [7]: 227 nM | EC50 [8]: 50.3 nM | EC50 [9]: 197 nM | EC50 [10]: 146 nM | EC50 [11]: 47.1 nM | EC50 [12]: 318 nM | EC50 [13]: 1050 nM | EC50 [14]: > 61800 nM

O=C1Nc2ccc(Cl)cc2[C@@](C#CC2CC2)(C(F)(F)F)O1 [EFAVIRENZ]
EC50 [1]: 5.2 nM | CC50 at 24 h [2]: > 6300 nM | selectivity ratio [3]: > 1210 | EC50 [4]: 2.5 nM | CC50 at 120 h [5]: > 6300 nM | selectivity ratio [6]: > 2570 | EC50 [7]: 30.8 nM | EC50 [8]: 63.7 nM | EC50 [9]: 5.2 nM | EC50 [10]: 148 nM | EC50 [11]: 5.7 nM | EC50 [12]: 169 nM | EC50 [13]: 273 nM

Cc1cc(C#N)cc(C)c1Oc1nc(Nc2ccc(C#N)cc2)ncc1/C=C/C(=O)NC1CCN(S(C)(=O)=O)CC1
EC50 [1]: 14.2 nM | CC50 at 24 h [2]: > 175 nM | selectivity ratio [3]: > 12

Cc1cc(C#N)cc(C)c1Oc1nc(Nc2ccc(C#N)cc2)ncc1/C=C/C(=O)NC1CC1
EC50 [1]: 5.1 nM | CC50 at 24 h [2]: > 221 nM | selectivity ratio [3]: > 44

Cc1cc(C#N)cc(C)c1Oc1nc(Nc2ccc(C#N)cc2)ncc1/C=C/C(=O)N1CCN(S(=O)(=O)C(F)(F)F)CC1
EC50 [1]: > 164 nM | CC50 at 24 h [2]: > 164 nM | selectivity ratio [3]: > 1

Cc1cc(C#N)cc(C)c1Oc1nc(Nc2ccc(C#N)cc2)ncc1SCC(=O)NCCCN1CCOCC1
EC50 [1]: 3.77 nM | CC50 at 24 h [2]: > 179 nM | selectivity ratio [3]: > 48 | EC50 [4]: 3.7 nM | CC50 at 120 h [5]: 24000 nM | selectivity ratio [6]: 6540 | EC50 [7]: 16.3 nM | EC50 [8]: 2.2 nM | EC50 [9]: 19.1 nM | EC50 [10]: 38.7 nM | EC50 [11]: 37.3 nM | EC50 [12]: 182 nM | EC50 [13]: 332 nM | IC50 [15]: 35 nM | EC50 [14]: > 24000 nM
